# Experimental data: ChEMBL document CHEMBL1122999 (J Med Chem, 1985)
# Experiments:
# Rattus norvegicus [1] = species: Rattus norvegicus; test: Inhibition of GABA uptake from rat diencephalon-midbrain at 100 uM concentration; format: functional
# Rattus norvegicus [2] = species: Rattus norvegicus; test: (§1) Inhibition of Norepinephrine uptake from rat diencephalon-midbrain; format: functional
# [3] = biological target: Norepinephrine transporter (Rattus norvegicus, UniProt Q9WTR4); test: as §1
# Chain of Norepinephrine transporter (Q9WTR4 whole entry): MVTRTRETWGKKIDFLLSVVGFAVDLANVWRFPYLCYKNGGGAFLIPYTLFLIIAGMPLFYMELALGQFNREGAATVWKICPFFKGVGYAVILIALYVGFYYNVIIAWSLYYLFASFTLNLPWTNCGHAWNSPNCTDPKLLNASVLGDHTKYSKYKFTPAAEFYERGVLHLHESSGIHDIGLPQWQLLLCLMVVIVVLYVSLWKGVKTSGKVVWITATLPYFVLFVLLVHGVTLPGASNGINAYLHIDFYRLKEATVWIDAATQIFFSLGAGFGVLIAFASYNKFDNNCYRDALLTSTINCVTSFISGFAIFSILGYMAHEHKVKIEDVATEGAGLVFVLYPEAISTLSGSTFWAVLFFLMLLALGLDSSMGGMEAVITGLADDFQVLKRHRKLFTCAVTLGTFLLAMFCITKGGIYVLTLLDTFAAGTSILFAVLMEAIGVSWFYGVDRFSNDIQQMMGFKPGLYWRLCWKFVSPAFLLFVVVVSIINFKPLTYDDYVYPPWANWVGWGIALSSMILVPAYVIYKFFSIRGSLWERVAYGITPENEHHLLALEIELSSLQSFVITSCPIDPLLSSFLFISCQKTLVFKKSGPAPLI
# [4] = biological target: T1, GABA-A receptor; anion channel (Rattus norvegicus) (UniProt O09028+P15431+P18506+P18508+P19969+P20236+P23574+P23576+P28471+P28473+P30191+P62813+P63079+P63138+Q91ZM7+Q9ES14); test: Displacement of [3H]- muscimol from GABA-A receptor from rat cerebellum membrane at 100 uM; format: tissue-based
# [5] = (§2) Inhibition of GABA uptake from rat diencephalon-midbrain,
# Outline: (§3)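 P2 synaptosomal fraction prepared from rat brain in 0.32 M sucrose by 1000g and 16500g spins. About 150 µg protein preincubated 15 min at 37 °C with inhibitor in oxygenated Tris/NaCl buffer, pH 7.4, containing 2.7 mM CaCl2 and 10 µM aminooxyacetic acid. Uptake of 1 µM [3H]GABA run for 3 min, then filtered and counted. Accumulation at 0 °C subtracted. Screening at 10, 1 and 0.1 µM in quadruplicate on pooled diencephalon-midbrain tissue.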
# Rattus norvegicus [6] = species: Rattus norvegicus; test: as §2; format: functional, organism-based
# Rattus norvegicus [7] = species: Rattus norvegicus; test: Inhibition of GABA uptake from rat diencephalon-midbrain at 10 uM concentration; format: functional; outline: as §3
# [8] = biological target: T2, Glutamate decarboxylase 1 (Rattus norvegicus) (UniProt P18088); test: Percent of enzyme inhibition by Glutamate decarboxylase (GAD) assay method; conditions: concentration not given here
# T2 sequence (whole entry): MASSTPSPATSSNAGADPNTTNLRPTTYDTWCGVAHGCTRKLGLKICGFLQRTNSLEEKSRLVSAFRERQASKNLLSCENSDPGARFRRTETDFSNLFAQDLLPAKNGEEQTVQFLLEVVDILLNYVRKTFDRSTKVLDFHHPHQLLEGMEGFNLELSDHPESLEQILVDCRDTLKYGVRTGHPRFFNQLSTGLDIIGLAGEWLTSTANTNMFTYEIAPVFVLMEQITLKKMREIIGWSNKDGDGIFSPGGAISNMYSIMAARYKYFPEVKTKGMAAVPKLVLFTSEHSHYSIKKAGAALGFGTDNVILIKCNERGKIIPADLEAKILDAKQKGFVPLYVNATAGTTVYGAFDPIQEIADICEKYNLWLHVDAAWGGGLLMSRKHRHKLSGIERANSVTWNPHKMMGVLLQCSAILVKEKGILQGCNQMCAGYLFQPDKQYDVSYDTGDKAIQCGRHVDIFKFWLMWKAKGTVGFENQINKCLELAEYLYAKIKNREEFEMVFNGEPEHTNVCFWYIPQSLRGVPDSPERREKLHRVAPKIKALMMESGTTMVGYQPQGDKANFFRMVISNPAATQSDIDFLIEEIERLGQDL
# Outline: (§4)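 Homogenate of rat diencephalon-midbrain in phosphate buffer pH 6.5 with Triton X-100. Incubated with 5 mM l-glutamate, 10 µM pyridoxal phosphate and test agent at 1 mM final, 30 min at 37 °C. Stopped by boiling; boiled-enzyme blanks used. GABA formed quantified fluorometrically with GABAase and NADPH.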
# [9] = biological target: 4-aminobutyrate aminotransferase, mitochondrial (Rattus norvegicus) (UniProt P50554); test: Percent of enzyme inhibition by Gamma-amino-N-butyrate transaminase assay method; conditions: concentration not given here
# Chain of 4-aminobutyrate aminotransferase, mitochondrial (Rattus norvegicus) (P50554 28-500 limits assumed): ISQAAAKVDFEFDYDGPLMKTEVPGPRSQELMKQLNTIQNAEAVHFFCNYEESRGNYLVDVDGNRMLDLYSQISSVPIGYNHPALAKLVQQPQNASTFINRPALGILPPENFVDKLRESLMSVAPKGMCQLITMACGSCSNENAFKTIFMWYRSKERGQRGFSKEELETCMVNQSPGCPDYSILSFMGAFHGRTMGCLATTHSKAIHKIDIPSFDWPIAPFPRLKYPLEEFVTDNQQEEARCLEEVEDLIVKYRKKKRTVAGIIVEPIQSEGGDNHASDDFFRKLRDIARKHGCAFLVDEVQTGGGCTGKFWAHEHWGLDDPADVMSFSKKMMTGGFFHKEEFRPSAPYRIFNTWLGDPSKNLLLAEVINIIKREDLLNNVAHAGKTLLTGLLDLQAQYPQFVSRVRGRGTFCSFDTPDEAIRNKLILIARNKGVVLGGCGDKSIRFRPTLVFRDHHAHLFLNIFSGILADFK
# Outline: (§5)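 Rat diencephalon-midbrain homogenate in Tris-HCl pH 8.0 with Triton X-100. Incubated with 2 mM α-ketoglutarate, 0.2 mM GABA and 20 µM pyridoxal phosphate, test agent at 1 mM final, 30 min at 37 °C. Blanks held at 4 °C. Glutamate formed read fluorometrically as NADH via glutamate dehydrogenase.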
# [10] = Dissociation constant pKa (CO2H) of the compound; format: physicochemical
# [11] = biological target: T2, Glutamate decarboxylase 1 (Rattus norvegicus); test: Percent of enzyme inhibition by Glutamate decarboxylase assay method; conditions: concentration not given here; outline: as §4
# [12] = Dissociation constant pKa (N) of the compound; format: physicochemical
# [13] = biological target: T1, GABA-A receptor; anion channel (Rattus norvegicus); test: Percent inhibition of [3H]- Diazepam binding to GABA-A Benzodiazepine receptor of rat frontal cortex membranes; format: cell membranes; conditions: Membrane, concentration not given here
# Outline: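 Rat frontal cortex membranes with 1.5 nM [3H]diazepam (KD 9.7 nM). Nonspecific binding defined with 3 µM diazepam.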
# [14] = biological target: T2, Glutamate decarboxylase 1 (Rattus norvegicus); test: Percent inhibition of Glutamate decarboxylase from rat was evaluated; conditions: concentration not given here; outline: as §4
# [15] = biological target: 4-aminobutyrate aminotransferase, mitochondrial (Rattus norvegicus) (UniProt P50554); test: Percent inhibition of Gamma-amino-N-butyrate transaminase from rat was evaluated; conditions: concentration not given here; outline: as §5
# [16] = as §2; conditions: concentration not given here
# Outline: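 Rat diencephalon-midbrain P2 synaptosomal fraction (0.32 M sucrose homogenate, differential centrifugation), pooled from three rats. Preincubated 15 min at 37 °C with inhibitor in oxygenated Tris/NaCl buffer pH 7.4 containing 2.7 mM CaCl2 and 10 µM aminooxyacetic acid. Then 3 min uptake of 1 µM [3H]GABA, filtration, scintillation counting, minus 0 °C uptake. Screened at 10, 1, 0.1 µM in quadruplicate.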
# [17] = Dissociation constant pKa (N) was evaluated; format: physicochemical
# [18] = biological target: Serotonin 1 (5-HT1) receptor (Rattus norvegicus) (UniProt P28564+P30940+P19327+P28565); test: Percent inhibition of 5-hydroxytryptamine 1 receptor from rat cortex membrane using [3H]- serotonin as radioligand at 33 uM
# [19] = Dissociation constant pKa (CO2H) was evaluated; format: physicochemical
# [20] = biological target: D(2) dopamine receptor (Rattus norvegicus) (UniProt P61169); test: Percent inhibition of Dopamine receptor D2 from rat striatal membrane using [3H]- spiroperidol as radioligand at 50 uM
# Chain of D(2) dopamine receptor (Rattus norvegicus) (P61169 whole entry): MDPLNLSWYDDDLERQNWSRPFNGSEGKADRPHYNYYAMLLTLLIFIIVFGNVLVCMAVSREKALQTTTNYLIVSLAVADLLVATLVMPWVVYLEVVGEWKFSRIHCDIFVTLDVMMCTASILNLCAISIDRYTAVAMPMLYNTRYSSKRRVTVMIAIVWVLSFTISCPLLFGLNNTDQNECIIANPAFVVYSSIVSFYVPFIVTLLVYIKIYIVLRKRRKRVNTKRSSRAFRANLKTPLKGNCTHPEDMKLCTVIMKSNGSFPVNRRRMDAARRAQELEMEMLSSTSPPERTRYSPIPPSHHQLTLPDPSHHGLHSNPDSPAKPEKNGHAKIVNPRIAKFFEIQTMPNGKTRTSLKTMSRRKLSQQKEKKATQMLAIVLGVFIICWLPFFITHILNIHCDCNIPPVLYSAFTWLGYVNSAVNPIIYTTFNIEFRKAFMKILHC
# Outline: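 Rat striatal membranes with 0.22 nM [3H]spiroperidol (KD 0.287 nM). Nonspecific binding defined with 1 µM d-butaclamol.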
# [21] = Distribution coefficient was evaluated; format: physicochemical; conditions: octanol/water
# Outline: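 Distribution coefficient (log D) measured between 1-octanol and phosphate buffer, pH 7.4.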
# [22] = biological target: Adrenergic receptor alpha-1 (Rattus norvegicus) (UniProt P15823+P23944+P43140); test: Percent inhibition of alpha-1 adrenergic receptor from rat cortical membrane using [3H]- WB-4101 as radioligand at 10 uM
# Outline: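 Rat cortical membranes labelled with 0.22 nM [3H]WB4101 (KD 0.306 nM). Nonspecific binding defined with 100 µM norepinephrine.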
# [23] = biological target: Muscarinic acetylcholine receptor (Rattus norvegicus) (UniProt P08482+P08483+P08485+P08911+P10980); test: Percent inhibition of Muscarinic acetylcholine receptor from rat striatal membrane using [3H]- QNB as radioligand at 100 uM
# Outline: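 Displacement on rat striatal membranes using 0.23 nM [3H]QNB (KD 0.20 nM). Nonspecific binding defined with 1 µM atropine.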
# [24] = biological target: T1, GABA-A receptor; anion channel (Rattus norvegicus); conditions: Cerebellum, 0.003-0.006 uM
# Rattus norvegicus [25] = species: Rattus norvegicus; test: Inhibition of GABA uptake from rat diencephalon-midbrain at 1 uM concentration; format: functional; outline: as §3
# Rattus norvegicus [26] = species: Rattus norvegicus; test: Inhibition of GABA uptake from rat diencephalon-midbrain; format: functional; outline: as §3
# [27] = biological target: GABA-A receptor; anion channel; test: Displacement of [3H]- muscimol from GABA-A receptor from rat cerebellum membrane at 0.24-0.45 uM; format: tissue-based
compound,measurement,setting,value
CN(C)CCCN1c2ccccc2CCc2ccccc21 [IMIPRAMINE],Inhibition,Rattus norvegicus [1],68%
same,IC50,Rattus norvegicus [2],0.027 µM
O=C(O)C1CN(CCC=C(c2ccccc2)c2ccccc2)CCC1O (configuration not stated),IC50,[3],33.6 µM
same,inhibition,[4],48%
same,IC50,[5],0.26 µM
NC1CCCC(C(=O)O)C1 (configuration not stated),IC50,Rattus norvegicus [6],8.13 µM
O=C(O)C1CCCC(NCCC=C(c2ccccc2)c2ccccc2)C1 (configuration not stated),Inhibition,Rattus norvegicus [7],54%
same,IC50,Rattus norvegicus [2],29.9 µM
CCOC(=O)C1CCCN(CCC=C(c2ccccc2)c2ccccc2)C1 (configuration not stated),Increase,Rattus norvegicus [1],17%
O=C(O)CC1CCN(CCC=C(c2ccccc2)c2ccccc2)C1 (configuration not stated),IC50,[3],108 µM
same,inhibition,[4],20%
same,IC50,[5],0.12 µM
O=C(O)[C@@H]1CCCNC1 [(R)-NIPECOTIC ACID],IC50,Rattus norvegicus [6],1.69 µM
O=C(O)C1=CCCNC1 [GUVACINE],inhibition,[4],27%
same,inhibition,[8],0%
same,inhibition,[9],7%
same,IC50,Rattus norvegicus [6],4.92 µM
O=C(O)[C@@H]1CCCN(CCC=C(c2ccccc2)c2ccccc2)C1,IC50,Rattus norvegicus [2],123 µM
same,IC50,Rattus norvegicus [6],0.11 µM
O=C(O)C1CCCNC1 (configuration not stated) [NIPECOTIC ACID],pKa,[10],3.45
same,inhibition,[11],0%
same,inhibition,[9],3%
same,IC50,Rattus norvegicus [6],3.94 µM
same,pKa,[12],10.3
O=C(O)C1=CCCN(CCC=C(c2ccccc2)c2ccccc2)C1,inhibition,[4],8%
same,inhibition,[13],5%
same,inhibition,[14],7%
same,IC50,Rattus norvegicus [2],58.2 µM
same,IC50,Rattus norvegicus [6],0.2 µM
same,inhibition,[15],9%
O=C(O)C1CNCCC1O (configuration not stated),inhibition,[4],10%
same,Inhibition,Rattus norvegicus [2],7%
same,IC50,Rattus norvegicus [6],4.56 µM
O=C(O)C1CCCN(CC=C(c2ccccc2)c2ccccc2)C1 (configuration not stated),Inhibition,Rattus norvegicus [7],5%
O=C(O)[C@H]1CCCN(CCC=C(c2ccccc2)c2ccccc2)C1,IC50,Rattus norvegicus [2],180 µM
same,IC50,Rattus norvegicus [6],1.91 µM
COC(=O)C1=CCCNC1,inhibition,[16],4%
O=C(O)C1CCCN(CCC=C(c2ccccc2)c2ccccc2)C1 (configuration not stated),pKa,[17],9.36
same,inhibition,[4],8%
same,inhibition,[18],16%
same,pKa,[19],3.32
same,inhibition,[20],22%
same,logD,[21],1.14
same,inhibition,[13],21%
same,inhibition,[22],12%
same,inhibition,[14],7%
same,IC50,Rattus norvegicus [2],117 µM
same,IC50,Rattus norvegicus [6],0.2 µM
same,inhibition,[15],12%
same,inhibition,[23],12%
NNC(=O)c1ccncc1,inhibition,[11],42%
NOCC(=O)O,inhibition,[9],83%
CCOC(=O)C1CCCNC1 (configuration not stated),Inhibition,Rattus norvegicus [1],52%
NCc1cc(O)no1,inhibition,[24],0.004%
O=C(O)C1CCCN(CCCC(c2ccccc2)c2ccccc2)C1 (configuration not stated),Inhibition,Rattus norvegicus [7],27%
O=C(O)C1CCCN(CCCC=C(c2ccccc2)c2ccccc2)C1 (configuration not stated),Inhibition,Rattus norvegicus [25],31%
O=C(O)CCCNCCC=C(c1ccccc1)c1ccccc1,IC50,[3],35.1 µM
same,inhibition,[4],35%
same,IC50,[5],16.5 µM
O=C(O)[C@H]1CCCNC1 [(S)-NIPECOTIC ACID],IC50,Rattus norvegicus [26],9.88 µM
O=C(O)CC1CCNC1 (configuration not stated),IC50,[27],0.33 µM
same,IC50,Rattus norvegicus [6],1.54 µM
